pEC50: −log10 of the molar value.
Key:
[1] = target: Potassium voltage-gated channel subfamily A member 3 (Mus musculus, UniProt P16390); assay: Effect on blockade of mouse Kv1.3 channel expressed in L929 cells; type: functional, cell-based
Method in brief: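 Whole-cell patch clamp on L929 cells stably expressing mouse Kv1.3, holding potential -80 mV. Bath: Ringer (160 mM NaCl, 4.5 mM KCl, 2 mM CaCl2, 1 mM MgCl2, 10 mM HEPES, pH 7.4). Pipette: 134 mM KF, 2 mM MgCl2, 10 mM HEPES, 10 mM EGTA, pH 7.2. Current elicited by 500-ms pulses to 40 mV every 45 s. Series resistance compensation of 60-80% applied above 2 nA.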

[2] = target: Potassium voltage-gated channel subfamily A member 5 (Homo sapiens, UniProt P22460); assay: Effect on blockade of Kv1.5 channel; type: functional
Sequence of Potassium voltage-gated channel subfamily A member 5 (P22460 whole entry): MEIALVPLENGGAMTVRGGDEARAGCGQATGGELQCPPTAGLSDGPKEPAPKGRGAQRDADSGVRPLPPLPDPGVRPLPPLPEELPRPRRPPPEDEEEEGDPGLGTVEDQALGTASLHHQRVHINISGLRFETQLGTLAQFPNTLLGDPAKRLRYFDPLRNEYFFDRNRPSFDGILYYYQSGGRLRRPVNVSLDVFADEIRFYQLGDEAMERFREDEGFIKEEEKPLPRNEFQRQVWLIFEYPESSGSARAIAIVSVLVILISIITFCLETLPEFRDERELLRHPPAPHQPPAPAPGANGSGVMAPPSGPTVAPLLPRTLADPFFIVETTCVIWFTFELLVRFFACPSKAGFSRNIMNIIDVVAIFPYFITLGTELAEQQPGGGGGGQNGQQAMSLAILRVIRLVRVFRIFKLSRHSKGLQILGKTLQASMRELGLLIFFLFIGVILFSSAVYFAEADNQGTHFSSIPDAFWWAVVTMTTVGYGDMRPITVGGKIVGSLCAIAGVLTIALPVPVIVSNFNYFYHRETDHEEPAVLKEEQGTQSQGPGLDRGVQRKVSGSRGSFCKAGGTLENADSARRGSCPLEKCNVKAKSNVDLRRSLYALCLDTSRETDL
Method in brief: (§1)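 Whole-cell patch clamp with a holding potential of -80 mV on cell lines stably expressing Kv1.1, Kv1.2, Kv1.4 or Kv1.5. Recording followed previously described methods. EC50 came from a Hill equation fit to the reduction of area under the current curve.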

[3] = target: Potassium voltage-gated channel subfamily A member 4 (Homo sapiens, UniProt P22459); assay: Effect on blockade of Kv1.4 channel; type: functional; method in brief: as §1
Sequence of Potassium voltage-gated channel subfamily A member 4 (P22459 whole entry): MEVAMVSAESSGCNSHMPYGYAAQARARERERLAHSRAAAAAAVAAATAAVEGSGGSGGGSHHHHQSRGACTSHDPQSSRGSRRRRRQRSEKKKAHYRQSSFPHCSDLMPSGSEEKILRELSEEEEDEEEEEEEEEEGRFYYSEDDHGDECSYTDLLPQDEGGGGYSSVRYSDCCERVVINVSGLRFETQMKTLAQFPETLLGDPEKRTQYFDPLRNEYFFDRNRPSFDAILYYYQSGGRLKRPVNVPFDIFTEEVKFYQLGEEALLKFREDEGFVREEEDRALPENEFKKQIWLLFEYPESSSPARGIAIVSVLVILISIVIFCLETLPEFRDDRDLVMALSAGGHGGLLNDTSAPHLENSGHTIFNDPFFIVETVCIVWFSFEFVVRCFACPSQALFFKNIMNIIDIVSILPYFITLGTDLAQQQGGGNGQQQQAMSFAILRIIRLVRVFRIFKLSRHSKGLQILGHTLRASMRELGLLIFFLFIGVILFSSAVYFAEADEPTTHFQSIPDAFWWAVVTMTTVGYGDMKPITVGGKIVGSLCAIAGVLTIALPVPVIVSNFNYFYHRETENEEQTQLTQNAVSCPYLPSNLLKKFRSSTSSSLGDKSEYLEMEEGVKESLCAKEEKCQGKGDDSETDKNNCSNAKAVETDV

[4] = target: Potassium voltage-gated channel subfamily A member 1 (Homo sapiens, UniProt Q09470); assay: Effect on blockade of Kv1.1 channel; type: functional; method in brief: as §1
Sequence of Potassium voltage-gated channel subfamily A member 1 (Q09470 whole entry): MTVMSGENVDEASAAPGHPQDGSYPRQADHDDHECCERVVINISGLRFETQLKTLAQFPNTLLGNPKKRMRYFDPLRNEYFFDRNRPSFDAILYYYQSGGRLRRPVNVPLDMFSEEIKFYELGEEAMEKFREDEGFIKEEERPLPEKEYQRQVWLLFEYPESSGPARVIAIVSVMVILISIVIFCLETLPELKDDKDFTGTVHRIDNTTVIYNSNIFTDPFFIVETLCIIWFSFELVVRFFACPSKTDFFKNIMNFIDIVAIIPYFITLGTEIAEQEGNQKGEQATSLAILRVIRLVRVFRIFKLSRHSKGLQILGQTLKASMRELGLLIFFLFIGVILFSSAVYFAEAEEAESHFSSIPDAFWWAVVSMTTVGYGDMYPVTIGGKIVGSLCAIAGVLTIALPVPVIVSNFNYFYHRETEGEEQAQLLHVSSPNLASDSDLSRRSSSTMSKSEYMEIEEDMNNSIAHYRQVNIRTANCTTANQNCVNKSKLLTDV

[5] = target: Potassium voltage-gated channel subfamily A member 2 (Homo sapiens, UniProt P16389); assay: Effect on blockade of Kv1.2 channel; type: functional; method in brief: as §1
Sequence of Potassium voltage-gated channel subfamily A member 2 (P16389 whole entry): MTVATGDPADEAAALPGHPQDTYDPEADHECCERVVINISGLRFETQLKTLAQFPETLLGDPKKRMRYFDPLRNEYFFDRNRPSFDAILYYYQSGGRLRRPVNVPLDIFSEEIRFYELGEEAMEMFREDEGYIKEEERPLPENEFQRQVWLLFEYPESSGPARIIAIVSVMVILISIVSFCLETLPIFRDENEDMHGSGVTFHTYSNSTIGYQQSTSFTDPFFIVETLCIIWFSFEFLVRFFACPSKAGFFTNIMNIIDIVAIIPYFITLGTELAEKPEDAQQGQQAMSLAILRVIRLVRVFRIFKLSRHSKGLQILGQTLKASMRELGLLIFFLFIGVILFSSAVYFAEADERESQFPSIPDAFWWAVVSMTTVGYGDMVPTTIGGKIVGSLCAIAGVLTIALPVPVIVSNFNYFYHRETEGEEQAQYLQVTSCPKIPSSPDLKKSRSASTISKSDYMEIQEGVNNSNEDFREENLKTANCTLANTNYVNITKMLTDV

[6] = target: Voltage-gated inwardly rectifying potassium channel KCNH2 (Homo sapiens, UniProt Q12809); assay: Effect on blockade of Kv11.1 channel; type: functional
Sequence of Voltage-gated inwardly rectifying potassium channel KCNH2 (Q12809 whole entry): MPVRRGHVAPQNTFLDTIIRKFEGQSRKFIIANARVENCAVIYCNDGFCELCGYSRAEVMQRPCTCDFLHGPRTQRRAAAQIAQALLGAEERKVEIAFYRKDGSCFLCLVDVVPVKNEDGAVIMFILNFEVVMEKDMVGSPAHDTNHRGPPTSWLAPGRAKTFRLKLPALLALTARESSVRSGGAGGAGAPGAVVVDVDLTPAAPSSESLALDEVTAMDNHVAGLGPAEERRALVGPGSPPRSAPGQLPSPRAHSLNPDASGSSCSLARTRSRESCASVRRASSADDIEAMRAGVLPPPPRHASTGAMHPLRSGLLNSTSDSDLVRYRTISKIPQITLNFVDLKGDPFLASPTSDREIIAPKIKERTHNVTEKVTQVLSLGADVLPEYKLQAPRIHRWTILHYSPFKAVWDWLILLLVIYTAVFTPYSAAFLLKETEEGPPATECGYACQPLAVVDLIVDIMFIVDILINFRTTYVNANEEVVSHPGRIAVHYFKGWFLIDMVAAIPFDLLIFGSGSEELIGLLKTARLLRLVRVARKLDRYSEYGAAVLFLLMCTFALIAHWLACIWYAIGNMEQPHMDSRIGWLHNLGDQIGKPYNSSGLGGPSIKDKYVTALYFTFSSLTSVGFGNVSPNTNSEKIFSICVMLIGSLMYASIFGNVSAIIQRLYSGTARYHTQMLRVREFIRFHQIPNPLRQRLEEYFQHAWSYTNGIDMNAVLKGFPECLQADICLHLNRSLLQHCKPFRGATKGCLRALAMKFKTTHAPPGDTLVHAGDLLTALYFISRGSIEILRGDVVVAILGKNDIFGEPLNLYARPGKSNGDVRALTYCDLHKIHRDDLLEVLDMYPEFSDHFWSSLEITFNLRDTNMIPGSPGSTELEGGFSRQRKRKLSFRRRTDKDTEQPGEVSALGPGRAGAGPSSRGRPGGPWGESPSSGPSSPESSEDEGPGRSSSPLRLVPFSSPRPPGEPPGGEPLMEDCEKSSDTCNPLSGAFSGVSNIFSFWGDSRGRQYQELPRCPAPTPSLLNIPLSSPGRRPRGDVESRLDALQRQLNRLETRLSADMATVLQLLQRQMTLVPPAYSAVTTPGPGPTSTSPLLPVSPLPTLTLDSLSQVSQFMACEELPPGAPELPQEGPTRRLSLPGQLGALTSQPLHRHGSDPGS

T-cell = assay: Inhibition of anti-CD3 antibody stimulated human T cell proliferation; type: functional, cell-based
Method in brief: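 Human PBMCs were isolated from healthy donors by density gradient and plated at 2 × 10^5 cells/well in RPMI 1640 with 10% FCS. Cells were preincubated with compound for 30 min, then stimulated with 5 ng/mL anti-CD3 for 48 h. [3H]-thymidine (1 µCi/well) was added for the last 6 h. Done in triplicate and normalized to maximal control incorporation.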

Sequence of Potassium voltage-gated channel subfamily A member 3 (P16390 whole entry): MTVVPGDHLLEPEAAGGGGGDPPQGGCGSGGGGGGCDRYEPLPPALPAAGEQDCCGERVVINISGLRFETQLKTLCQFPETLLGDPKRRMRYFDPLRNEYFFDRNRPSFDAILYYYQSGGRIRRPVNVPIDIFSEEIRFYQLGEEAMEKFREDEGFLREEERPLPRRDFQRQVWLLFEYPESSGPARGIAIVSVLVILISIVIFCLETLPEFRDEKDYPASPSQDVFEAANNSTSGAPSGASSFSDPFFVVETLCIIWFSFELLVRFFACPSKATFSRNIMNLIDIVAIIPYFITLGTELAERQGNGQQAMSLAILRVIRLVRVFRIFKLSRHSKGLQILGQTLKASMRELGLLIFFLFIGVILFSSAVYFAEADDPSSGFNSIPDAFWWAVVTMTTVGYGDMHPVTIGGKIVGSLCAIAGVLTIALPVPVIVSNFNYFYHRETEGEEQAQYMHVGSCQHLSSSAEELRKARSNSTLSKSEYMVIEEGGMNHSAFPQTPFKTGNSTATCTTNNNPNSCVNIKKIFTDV

Compound | pEC50 [1] | other results
COc1c(C(C)=O)c(O)c(OCc2ccc(C(C)(C)C)cc2)c2occc12 | 5.24 | –
CCOc1c(C(C)=O)c(OCCCCCCOc2c(C(C)=O)c(OCC)c3ccoc3c2OC)c(OC)c2occc12 | 6.10 | –
COc1c(O)c(C(C)=O)c(OCc2ccc(C(=O)c3ccccc3)cc2)c2ccoc12 | 6.30 | –
COc1c(O)c(C(C)=O)c(OCc2cccc(Cl)c2)c2ccoc12 | 5.85 | –
COc1c(C(C)=O)c(O)c(OCc2ccc(F)cc2)c2occc12 | 6.15 | –
CCOc1c(O)c(C(C)=O)c(OC)c2ccoc12 | 5.00 | –
COc1c(O)c(C(C)=O)c(OCc2cccc(C(=O)O)c2)c2ccoc12 | < 5.00 | –
COc1c(C(C)=O)c(O)c(OCc2cccc(OC(F)(F)F)c2)c2occc12 | 6.35 | –
COc1c(C(C)=O)c(O)c(OCc2ccc(C(=O)c3ccccc3)cc2)c2occc12 | 6.30 | –
COc1c(C(C)=O)c(O)c(OCc2ccc(OC(F)(F)F)cc2)c2occc12 | 6.22 | –
COc1c(C(C)=O)c(O)c(OCc2cccc([N+](=O)[O-])c2)c2occc12 | 6.22 | –
COc1c(C(C)=O)c(O)c(OCc2cccc(Cl)c2)c2occc12 | 6.22 | –
CC(=O)c1c(O)c(OCc2ccccc2)c2occc2c1OCc1ccccc1 | 5.92 | pEC50 [2]: 5.30; pEC50 [3]: < 4.70; pEC50 [4]: 5.15; pEC50 [5]: 5.00
COc1c(C(C)=O)c(O)c(OCc2cccc(F)c2)c2occc12 | 6.12 | –
COc1cccc(COc2c(C(C)=O)c(O)c(OC)c3occc23)c1 | 6.17 | –
COc1c(O)c(C(C)=O)c(OCc2ccc(-c3ccccc3)cc2)c2ccoc12 | 6.05 | –
COc1c(C(C)=O)c(O)c(OCc2ccc(OCc3ccccc3)cc2)c2occc12 | 5.20 | –
COc1c(O)c(C(C)=O)c(OCc2ccc(C(C)C)cc2)c2ccoc12 | 6.15 | –

Compound | pEC50 [1] | other results
CCOc1c(C(C)=O)c(O)c(OCC)c2occc12 | 5.22 | –
COc1c(C(C)=O)c(O)c(OCc2ccc(C(F)(F)F)cc2)c2occc12 | 6.38 | –
COc1c(O)c(C(C)=O)c(OCc2ccccc2Cl)c2ccoc12 | 5.92 | –
COc1c(O)c(C(C)=O)c(OCc2ccccc2-c2ccccc2)c2ccoc12 | 5.70 | –
COc1c(C(C)=O)c(O)c(OCc2ccccc2F)c2occc12 | 5.60 | –
CCOc1c(C(C)=O)c(O)c(OC)c2occc12 | 5.15 | –
COc1c(C(C)=O)c(O)c(OCc2ccccc2)c2occc12 | 5.92 | –
COc1c(O)c(C(C)=O)c(OCc2ccc(OCc3ccccc3)cc2)c2ccoc12 | 5.06 | –
CCCCCOc1c(O)c(C(C)=O)c(OC)c2ccoc12 | 5.52 | –
COc1c(C(C)=O)c(O)c(OCc2cccc(C)c2)c2occc12 | 5.92 | –
COc1c(O)c(C(C)=O)c(OCc2cccc(F)c2)c2ccoc12 | 5.92 | –
CCCOc1c(C(C)=O)c(O)c(OC)c2occc12 | 5.30 | –
COc1c(C(C)=O)c(O)c(OCc2ccc(Br)cc2)c2occc12 | 6.40 | pEC50 [2]: 6.05; pEC50 [3]: 5.37; pEC50 [4]: 5.92; pEC50 (T-cell): 5.60; pEC50 [5]: 5.85
COc1c(C(C)=O)c(O)c(OCc2ccccc2Cl)c2occc12 | 6.15 | –
COc1c(C(C)=O)c(O)c(OCc2ccc(C(C)C)cc2)c2occc12 | 6.00 | –
COc1c(O)c(C(C)=O)c(OCc2ccc(F)cc2)c2ccoc12 | 6.00 | –
COc1c(O)c(C(C)=O)c(OCc2cccc(OC(F)(F)F)c2)c2ccoc12 | 6.26 | –
COc1c(C(C)=O)c(O)c(OC)c2occc12 | 4.35 | –

Continued, in another order:

pEC50 [1] | Compound | other results
5.92 | COc1c(C(C)=O)c(O)c(OCc2ccc(-c3ccccc3)cc2)c2occc12 | –
5.10 | CCCOc1c(O)c(C(C)=O)c(OC)c2ccoc12 | –
6.38 | COc1c(C(C)=O)c(O)c(OCc2ccc(Cl)cc2)c2occc12 | –
5.85 | COc1c(O)c(C(C)=O)c(OCc2cccc([N+](=O)[O-])c2)c2ccoc12 | –
6.00 | COc1c(O)c(C(C)=O)c(OCc2cccc(C)c2)c2ccoc12 | –
5.10 | COc1c(O)c(C(C)=O)c(OCc2cccc3ccccc23)c2ccoc12 | –
5.60 | COc1c(O)c(C(C)=O)c(OCc2ccccc2)c2ccoc12 | –
5.40 | CCCCCOc1c(C(C)=O)c(O)c(OC)c2occc12 | –
5.30 | COc1c(O)c(C(C)=O)c(OCc2ccc3ccccc3c2)c2ccoc12 | –
5.77 | COc1c(O)c(C(C)=O)c(OCc2ccccc2F)c2ccoc12 | –
5.60 | CCOc1c(C(=O)/C=C/c2cccc(O)c2)c(O)c(OC)c2occc12 | –
5.72 | COc1c(C(C)=O)c(O)c(OCc2ccccc2C)c2occc12 | –
5.70 | COc1c(O)c(C(C)=O)c(OCc2ccccc2C)c2ccoc12 | –
6.30 | COc1c(O)c(C(C)=O)c(OCc2ccc(Br)cc2)c2ccoc12 | –
5.96 | COc1c(C(C)=O)c(O)c(OCc2ccccc2-c2ccccc2)c2occc12 | –
5.82 | COc1c(O)c(C(C)=O)c(OCc2ccc(C(C)(C)C)cc2)c2ccoc12 | –
6.29 | COc1c(O)c(C(C)=O)c(OCc2ccc(C(F)(F)F)cc2)c2ccoc12 | –
6.32 | COc1c(O)c(C(C)=O)c(OCc2ccc(Cl)cc2)c2ccoc12 | pEC50 [2]: 6.15; pEC50 [3]: 5.32; pEC50 [4]: 5.77; pEC50 [6]: 5.30; pEC50 (T-cell): 5.60; pEC50 [5]: 5.60
5.74 | COc1c(O)c(C(C)=O)c(OCc2ccc(OC(F)(F)F)cc2)c2ccoc12 | –
5.30 | COc1c(C(C)=O)c(O)c(OCc2ccc3ccccc3c2)c2occc12 | –
5.82 | COc1ccc(COc2c(C(C)=O)c(O)c(OC)c3occc23)cc1 | –

Source: ChEMBL document CHEMBL1138143, “A new class of blockers of the voltage-gated potassium channel Kv1.3 via modification of the 4- or 7-position of khellinone” (J Med Chem, 2006)
